Assay outcomes: PubChem, several laboratories
Sampled rows, rich in hits. Any-hit rate of the full collection: about 2.8%.
NPY1 pot ag: NPY-Y1 receptor potentiators or agonists, primary screen, cell-based. Neuropeptide Y receptor type 1 (Homo sapiens), P25929. NPY-Y1 expressing cells, potentiator/agonist activation. activation, % at 3.6 µM. hit rate 0.37% among 220,000; in the data active = activation above about 33%, passing the limit was not always enough;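 also: cells stimulated with NPY at EC10 then isoproterenol at EC100; 0% = low agonist plus stimulus and 100% = saturating agonist plus stimulus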
Target sequence (P25929 whole entry, looked up): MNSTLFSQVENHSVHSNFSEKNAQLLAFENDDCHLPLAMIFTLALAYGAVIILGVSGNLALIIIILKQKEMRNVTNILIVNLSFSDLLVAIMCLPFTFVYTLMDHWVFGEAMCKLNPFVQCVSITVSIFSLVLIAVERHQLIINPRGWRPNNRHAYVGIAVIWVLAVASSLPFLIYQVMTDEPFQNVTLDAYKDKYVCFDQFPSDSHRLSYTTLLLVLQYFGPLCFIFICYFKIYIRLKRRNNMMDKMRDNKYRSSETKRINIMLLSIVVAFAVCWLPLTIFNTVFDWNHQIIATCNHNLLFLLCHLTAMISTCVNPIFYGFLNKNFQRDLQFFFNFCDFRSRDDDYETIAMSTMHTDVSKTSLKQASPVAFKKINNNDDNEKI
EP2 antag: human EP2 receptor antagonists, primary screen, TR-FRET cAMP, C6 glioma cells. C6 glioma cells expressing human EP2; cells stimulated with saturating PGE2. inhibition, % at 25 µM. hit rate 0.52% among 260,000;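 active = percent inhibition above 40 after rounding to a whole number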;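 also: rat C6 glioma host cells with rolipram phosphodiesterase inhibitor present; the protocol text gives 20 µM as final concentration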
Target sequence (P43116 whole entry, looked up): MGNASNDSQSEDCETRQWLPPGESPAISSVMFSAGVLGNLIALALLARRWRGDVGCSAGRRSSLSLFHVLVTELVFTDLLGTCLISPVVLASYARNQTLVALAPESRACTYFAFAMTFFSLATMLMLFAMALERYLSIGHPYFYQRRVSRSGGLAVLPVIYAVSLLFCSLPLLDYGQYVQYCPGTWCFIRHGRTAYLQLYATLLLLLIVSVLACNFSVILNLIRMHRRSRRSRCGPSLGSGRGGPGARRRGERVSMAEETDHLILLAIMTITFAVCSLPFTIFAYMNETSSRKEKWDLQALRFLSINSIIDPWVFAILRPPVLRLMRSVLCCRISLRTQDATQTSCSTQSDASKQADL
NPY-Y2 PAM-ag: NPY-Y2 potentiators or agonists, primary screen, cell-based. AID 1359, 2008. Neuropeptide Y receptor type 2 (Homo sapiens), P49146. cells expressing NPY-Y2, potentiator/agonist read-out. activation, % at 3.6 µM. hit rate 0.45% among 220,000; in the data active = activation above about 27%;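 also: cells stimulated with NPY near EC25 plus isoproterenol at EC100; 0% = vehicle plus submaximal agonist and 100% = vehicle plus saturating agonist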
NPY Y2 blocker: NPY-Y2 receptor antagonists, primary screen, cell-based | NPY-Y2 expressing cells, antagonist mode | inhibition, % at 2.7 µM | hit rate 0.99% among 140,000; in the data active = inhibition above about 17%;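 also: 0% = vehicle with agonist challenge and 100% = reference antagonist with challenge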
EP2 mod: EP2 receptor modulators, cAMP readout, primary screen, cell-based, HTRF cAMP, PGE2 stimulation | EP2-expressing cells, cAMP HTRF FRET, PGE2 co-stimulation | hit rate 0.83% among 260,000 | induction, % at 25 µM | Prostaglandin E2 receptor EP2 subtype (Homo sapiens), P43116;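 active = compounds whose cAMP rise, as percent of the full-agonist control response, exceeds 60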;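 also: rat C6 glioma line stably carrying human EP2 under a CMV promoter; the protocol text gives 20 µM as final concentration; 100% = response of wells given 1 µM PGE2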
NPY-Y1 antag: NPY-Y1 receptor antagonists, primary screen, cell-based; inhibition, % at 3.6 µM; HEK293-CNG Y1 cells, membrane potential fluorescence; NPY at EC95, then isoproterenol; hit rate 1% among 200,000; Neuropeptide Y receptor type 1 (Homo sapiens), P25929;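 active = inhibition above the campaign mean inhibition of all tested compounds plus 3 SD, cut at about 20% in these data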;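 also: 0% = DMSO wells given NPY plus isoproterenol and 100% = isoproterenol alone without NPY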
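Material: Y1- and CNG-channel-expressing HEK293 cells / Probe or stimulus: NPY 25 nM then isoproterenol 1 µM plus Ro 20-1724 25 µM / Doses: 3.6 µM single dose, DMSO 0.4% / Schedule: compound incubation 1 h at room temperature, readout 45 min post-stimulation / Signal: membrane potential fluorescence / Benchmarks: isoproterenol-only wells as full block versus NPY-plus-isoproterenol wells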
Starred values were filed as active, the others as inactive; nt = no result shown.

SMILES | NPY1 pot ag | EP2 antag | NPY-Y2 PAM-ag | NPY Y2 blocker | EP2 mod | NPY-Y1 antag
COc1cc(OC)c(N(C)S(=O)(=O)c2cccc(C(=O)Nc3nnc(C4CC4)s3)c2)cc1Cl | 70.8* | 5.1 | 56.2* | nt | -9.3 | nt
Cc1cc(C)c(C#N)c(SCC(=O)c2cccs2)n1 | 6.5 | -0.1 | 6.3 | 5.1 | -14.4 | 1.8
CCn1c(CN2CCC3(CC2)Nc2cc(OC)ccc2-n2cccc23)nc2ccccc21 | nt | 3.3 | nt | nt | -11.0 | nt
CCc1nc2ccc(F)cc2c(C(=O)NC2CCCCC2C)c1C (centres undefined) | -81.9 | 4.7 | -53.4 | 28.7* | 19.3 | 35.3*
COc1ccc2c(c1)c1nc3ccccc3nc1n2CCCN1C(=O)c2ccccc2C1=O | -6.3 | 14.2 | -0.5 | 1.4 | 5.3 | -1.9
Cc1ccc(C)c2[nH]c(=O)c(C(c3nnnn3CCc3ccccc3)N3CCOCC3)cc12 (centres undefined) | 0.7 | 11.1 | -4.8 | 0.6 | 5.6 | -2.2
CC(C)CN1CCN(Cc2cc(F)ccc2-n2cccn2)CC1CCO (centres undefined) | -11.0 | 1.8 | -2.8 | nt | 4.1 | 21.6*
CC(C)C(=O)N1CCN(c2ccccc2NC(=O)C(C)(C)C)CC1 | nt | 13.4 | nt | nt | -3.7 | nt
C=CCSc1nc2c(c(=O)n(C)c(=O)n2C)n1Cc1ccccc1Cl | nt | 7.8 | nt | nt | 93.0* | nt
CCc1nnc2n1N=C(c1ccc(-c3ccc(Cl)cc3Cl)o1)CS2 | -8.8 | nt | -2.0 | 2.5 | nt | 9.2
C[C@H](CCC(=O)O)[C@H]1CC[C@H]2[C@@H]3[C@@H](O)C[C@H]4C[C@@H](O)CC[C@]4(C)[C@H]3C[C@@H](O)[C@]12C | nt | 45.2* | nt | nt | 31.9 | nt
Cc1cc2c(s1)c1cnn(CC(=O)N3CCCC3)c(=O)c1n2C | nt | nt | nt | nt | -10.5 | nt
COc1cc(/C=C/C(=O)OCC(=O)NC2CCS(=O)(=O)C2)ccc1O (centres undefined) | 0.4 | 5.9 | -1.1 | -1.0 | 4.0 | -1.3
Cc1[nH]nc2c1C(c1ccc(N(C)C)cc1)C1=C(CC(C)(C)CC1=O)N2 (centres undefined) | -2.3 | 6.9 | -22.4 | nt | 7.2 | 20.5*
COc1cc(O)c(CC=C(C)C)c(O)c1C(=O)CCc1ccc(O)cc1 | nt | 75.8* | nt | nt | -4.0 | nt
CC(OC(=O)c1oc2ccccc2c1CSC1CCCCC1)C(=O)NC(N)=O (centres undefined) | 6.1 | 5.4 | 14.7 | -0.3 | 42.3 | -5.2
COC(=O)/C(=C(/F)Sc1cc(C)c(O)c(C)c1)C(F)(F)F | -0.3 | 99.0* | 2.8 | -1.2 | -20.4 | -3.5
O=C(Nc1cccc(F)c1)c1cc2ccccc2o1 | nt | 11.1 | nt | nt | -99.6 | nt
COCCn1c(=O)c2ccccc2c2ccccc2c1=O | -9.1 | 4.0 | -15.8 | nt | 3.2 | -0.2
COc1ccc(/C=C/c2c(-c3cccc(C)c3)oc3ccc(N4CCOCC4)cc23)cc1 | nt | 40.1* | nt | nt | nt | nt
N#CC(C#N)=C1C=CC=CN1/C(=C\c1ccccc1)C(=O)c1cccs1 | -10.0 | 49.5* | 3.3 | 0.9 | 1.8 | -2.7
COC(=O)c1sccc1NC(=O)/C=C/c1c(Cl)cccc1Cl | -0.9 | 20.9 | -5.1 | 1.2 | 28.4 | 3.3
Cc1cc(Cl)ccc1N=c1ssnc1Cl | 5.6 | 76.5* | 11.8 | 7.2 | -54.7 | -2.1
O=C(c1cccc(C(F)(F)F)c1)C1CCCN(Cc2cccn2-c2ncccn2)C1 (centres undefined) | -27.7 | 1.5 | -47.5 | nt | -26.0 | 33.2*
COC(=O)CNC(c1ccccc1)c1cc(Br)ccc1NC(C)=O (centres undefined) | -15.2 | 3.7 | -7.6 | nt | -3.9 | 20.1*
SMILES | NPY1 pot ag | EP2 antag | NPY-Y2 PAM-ag | NPY Y2 blocker | EP2 mod | NPY-Y1 antag
COC1CCCC(C(=O)N2CCC(n3nc(-c4ccco4)ccc3=O)CC2)C1 (centres undefined) | nt | nt | nt | nt | -28.0 | nt
COc1ccc(C(=O)CSc2nc3c(C)c(C)ccc3cc2C#N)cc1OC | nt | 50.2* | nt | nt | 33.3 | nt
CCn1c2cc(C)oc2c2cnn(CC(=O)N3CC(C)CC(C)C3)c(=O)c21 (centres undefined) | nt | nt | nt | nt | -40.7 | nt
O=C(c1cc2sccc2n1Cc1ccccc1)N1CCCCC1 | nt | 9.5 | nt | nt | 43.1 | nt
CC1CCCCC1NC(=O)Cn1c2ccccc2n2c(=O)n(Cc3cccnc3)nc12 (centres undefined) | nt | nt | nt | nt | 1.0 | nt
CCOC(=O)CSc1nc2c(sc(=S)n2Cc2ccco2)c(=O)n1-c1ccc(F)cc1 | -2.2 | 2.3 | -14.0 | 19.4* | 35.8 | 20.8*
CCc1nnc(NC(=O)c2cc(-c3ccco3)nc3ccccc23)s1 | 7.5 | 8.8 | 4.8 | nt | -13.3 | 0.8
CCCn1c(=O)c(C(=O)NCc2ccc(OC)c(OC)c2)c(O)c2ccccc21 | 15.8 | 9.9 | -5.5 | -2.5 | 49.9 | -0.8
C[C@H](CCC(=O)NN)[C@@H]1CC[C@@H]2[C@H]3CC[C@H]4C[C@@H](O)CC[C@]4(C)[C@@H]3CC[C@]21C | nt | 48.9* | nt | nt | 21.4 | nt
CCOC(=O)C1C(c2cccc3ccccc23)NC(=S)NC1(O)C(F)(F)F (centres undefined) | nt | 6.5 | nt | nt | 16.9 | nt
O=C(Cn1nnc(-c2ccccc2)n1)NCc1ccco1 | -27.4 | 0.1 | -18.6 | 2.5 | -2.0 | -2.9
CCOc1cc(/C=N/NC(N)=S)cc(Br)c1OCc1ccccc1C | -40.6 | 8.0 | -6.7 | 5.5 | 62.6* | 3.3
C/C=C/Cn1c(SCc2ccc(Cl)cc2)nc2c1c(=O)[nH]c(=O)n2C | -89.8 | 7.5 | -75.4 | 4.2 | 63.4* | 17.4
CCCSc1nc(N2CCOCC2)c2c(c1C#N)CC(C)(C)SC2 | -29.4 | 12.7 | -19.9 | 5.6 | 64.6* | 15.6
C=C1C(=O)C=C2CN(C(=O)c3ccccc3)[C@@](Cc3ccc(F)cc3)(C(=O)OC)[C@@H]12 | -26.0 | 92.3* | -1.4 | 1.0 | -43.9 | 0.2
CCOc1ccc(OCC)c(NC(=O)CN2CCN(c3ccc(OC)cc3)CC2)c1 | nt | 6.0 | nt | nt | 15.5 | nt
CCc1nnc(NC(=O)CN2CCN(c3ccc(C(C)=O)cc3)CC2)s1 | nt | 8.8 | nt | nt | 11.6 | nt
COC(=O)[C@@]1(Cc2ccc(OC)cc2)[C@H]2c3cc(C(=O)N4CCCC4)n(Cc4ccc(C)o4)c3C[C@H]2CN1C(=O)c1ccccc1 | -6.0 | 16.7 | 3.3 | 22.9* | 33.2 | 31.9*
CC(C)(C)NCC(O)COc1ccccc1C(=O)CCc1ccccc1 (centres undefined) | 102.5* | 3.2 | 101.7* | 10.0 | -5.0 | -15.8
O=C(COc1ccccc1)N/N=C/c1sc(=O)n(Cc2cccc(C(=O)O)c2)c1Cl | -16.7 | 6.3 | -23.7 | nt | 19.3 | nt
COC(=O)[C@@]1(Cc2ccc(F)cc2)[C@H]2c3cc(C(=O)N(C)C)n(Cc4ccccc4)c3C[C@H]2CN1C(=O)c1ccccc1 | -11.4 | 8.1 | 3.0 | 20.9* | 27.4 | 32.5*
